One compound from ChEMBL document CHEMBL5143731, “N-Acylamino Saccharin as an Emerging Cysteine-Directed Covalent Warhead and Its Application in the Identification of Novel FBPase Inhibitors toward Glucose Reduction” (J Med Chem, 2022) can be followed below.

Series [1] concerns the target Tyrosine-protein kinase BTK (Homo sapiens) (UniProt Q06187). In words: Inhibition of BTK (unknown origin) at 300 uM measured after 40 mins in presence of ATP by luminescence assay relative to control. Summed up:
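Kinase reaction (50 μL): 40 mM Tris pH 7.4, 10 mM MgCl2, 0.1 mg/mL BSA, 1 mM DTT, 10 μM ATP, kinase and substrate, with 1% final DMSO. Run 40 min at 30 °C. Residual ATP read by Kinase-Glo Plus luminescence, inversely related to kinase activity.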

For series [2], the system named is Mus musculus. The experiment in a line: Hypoglycemic activity in 12 hrs fasted ICR mouse assessed as reduction in blood glucose AUC (0 to 2 hrs) at 10 mg/kg, ip measured after 2 hrs. The class given is functional. Further details: scale not given: the % may be the effect or the level left. The gist of the method: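 OGTT: 12 h-fasted ICR mice (n = 6 per group) dosed ip (10 or 30 mg/kg in 10% ricinus oil/water), with vehicle and metformin 250 mg/kg controls, 1 h before oral glucose 2 g/kg. Tail blood glucose by glucometer at 0, 0.25, 0.5, 1, 1.5 and 2 h; AUC 0−2 h computed. Food withheld.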

Series [3] addresses T1, Fructose-1,6-bisphosphatase 1 (Homo sapiens, UniProt P09467).
T1 sequence (P09467 whole entry): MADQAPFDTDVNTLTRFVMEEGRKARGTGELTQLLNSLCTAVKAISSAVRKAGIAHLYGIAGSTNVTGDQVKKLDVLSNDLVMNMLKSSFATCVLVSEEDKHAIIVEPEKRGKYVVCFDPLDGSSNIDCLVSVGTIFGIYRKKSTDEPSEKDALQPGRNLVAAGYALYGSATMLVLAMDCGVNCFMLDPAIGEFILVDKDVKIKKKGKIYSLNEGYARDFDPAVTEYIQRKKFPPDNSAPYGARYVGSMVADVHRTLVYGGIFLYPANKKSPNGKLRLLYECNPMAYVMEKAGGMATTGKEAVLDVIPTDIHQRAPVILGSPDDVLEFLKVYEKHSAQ
In words: Inhibition of human FBPase expressed Escherichia coli BL21 in by malachite green dye based spectrophotometry. Summed up:
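His-tagged human liver FBPase expressed in E. coli BL21(DE3) and purified by Ni affinity. Phosphate released from FBP complexed with ammonium molybdate/malachite green and read at 620 nm against a KH2PO4 standard curve (2−60 μM). Initial rates at saturating substrate, fixed effector and varied inhibitor fitted to the Hill equation for IC50.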

For series [4], the species on record is Homo sapiens. In words: Selectivity ratio of IC50 for human FBPase to IC50 for recombinant ALDOC (unknown origin). Summed up: (§1)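 Aldolase (ALDOA/B/C) IC50 by NADH-coupled assay: enzyme plus serial compound dilutions, 0.41 mM NADH and TPI in 0.1 M Tris pH 7.4/0.2 M K-acetate, 3 min at 37 °C. Started with FBP and […], A340 read every 30 s for 6 min. Ratios against the FBPase IC50 from malachite green phosphate assay (620 nm).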

Series [5] in a line: Half life of the compound in DMSO. Type of series: physicochemical. Summed up:
(§2)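 Electrophile (20 μmol) incubated at 37 °C either in pH 7.4 buffer, or in DMSO-d6/D2O (5:1), with or without glutathione. Decay followed by 1H NMR kinetics. First-order rate constant kpseudo-1st taken from ln[electrophile] versus time; t1/2 = 0.693/(60×k), in min.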

Series [6] concerns Mus musculus. In words: Hypoglycemic activity in ICR mouse assessed as glucose lowering effect at 30 mg/kg, ip measured after 2 to 6 hrs. The class given is functional, organism-based. To be noted: time 2-6 hrs. The gist of the method: (§3)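 Fasted (12 h) male ICR mice received one intraperitoneal dose in 10% ricinus oil/water vehicle; metformin 250 mg/kg served as control. Food was withheld. Tail blood glucose was read by glucometer at 0, 1, 2, 4 and 6 h.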

Series [7] is described as follows: Half life of the compound in GSH. The class given is physicochemical. To be noted: GSH (glutathione). The gist of the method: as §2
Series [8] deals with Mus musculus. The experiment in a line: Hypoglycemic activity in 12 hrs fasted ICR mouse assessed as glucose lowering effect at 10 to 30 mg/kg, ip measured after 2 hrs. The class given is functional, organism-based. To be noted: dose 10-30 mg/kg. The gist of the method:
as §3

In series [9] the test system is Mus musculus. The experiment in a line: Hypoglycemic activity in 12 hrs fasted ICR mouse assessed as reduction in blood glucose AUC (0 to 6 hrs) at 30 mg/kg, ip measured after 6 hrs. The class given is functional. Further details: scale not given: the % may be the effect or the level left. Summed up:
(§4)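 Male ICR mice (n = 4 per group), fasted 12 h with food withheld throughout. Single ip dose in 10% ricinus oil in water; vehicle and metformin 250 mg/kg as controls. Tail-vein glucose by glucometer at 0, 1, 2, 4 and 6 h; AUC over 0−6 h calculated.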

Series [10] deals with Mus musculus. The experiment in a line: Hypoglycemic activity in 12 hrs fasted ICR mouse assessed as reduction in blood glucose AUC (0 to 6 hrs) at 10 mg/kg, ip measured after 6 hrs. Type of series: functional. Also noted: scale not given: the % may be the effect or the level left. The gist of the method: as §4
For series [11], the system named is Hepatocyte. In words: Cytotoxicity in ICR mouse serum starved primary hepatocytes assessed as reduction in cell viability at 50 to 300 uM. Type of series: toxicity, cell-based. To be noted: dose 50-300 µM.
The species entered for series [12] is Homo sapiens. The experiment in a line: Selectivity ratio of IC50 for human FBPase to IC50 for recombinant ALDOA (unknown origin). Summed up:
as §1

The source made the active and inactive calls. No cut-off for these calls is given here. Where only a bound is given, the exact number is not on record here.

Chain of Tyrosine-protein kinase BTK (Homo sapiens) (Q06187 whole entry): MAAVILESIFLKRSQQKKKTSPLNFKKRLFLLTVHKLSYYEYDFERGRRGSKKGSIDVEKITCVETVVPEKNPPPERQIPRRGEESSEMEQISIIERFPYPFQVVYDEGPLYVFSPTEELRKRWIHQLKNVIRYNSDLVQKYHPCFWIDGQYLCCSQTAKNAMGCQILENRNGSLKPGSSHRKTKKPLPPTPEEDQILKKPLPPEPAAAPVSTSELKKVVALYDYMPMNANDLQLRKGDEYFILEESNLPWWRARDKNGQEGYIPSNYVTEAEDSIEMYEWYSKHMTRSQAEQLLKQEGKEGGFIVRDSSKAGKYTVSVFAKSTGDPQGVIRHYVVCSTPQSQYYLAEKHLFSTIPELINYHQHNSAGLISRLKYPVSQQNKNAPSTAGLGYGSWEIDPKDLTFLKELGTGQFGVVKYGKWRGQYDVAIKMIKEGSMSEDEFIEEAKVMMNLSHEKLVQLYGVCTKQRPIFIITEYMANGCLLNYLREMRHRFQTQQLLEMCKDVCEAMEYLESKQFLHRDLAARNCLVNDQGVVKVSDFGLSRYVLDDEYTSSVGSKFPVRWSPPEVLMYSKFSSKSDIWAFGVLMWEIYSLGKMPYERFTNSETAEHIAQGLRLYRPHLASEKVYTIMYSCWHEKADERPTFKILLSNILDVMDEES

In the case of `O=C(NCc1ccccc1)N1C(=O)c2ccccc2S1(=O)=O`, the inhibition in [1] is below 50%. For the same compound, the Activity in [2] was 20.2%; in [9], 42.4%; in series [10] it was 15.3%; in series [11], “Non-Toxic”. The same compound displayed a concentration for half-maximal inhibition (IC50) in series [3] of 3.4 µM. For the same compound, the Ratio IC50 in series [4] and in [12] was above 25 each time. Also, the half-life in [5] was above 167 h; in series [7], 1.02 h. Further, the outcome in series [6] and in series [8] was Active.
